This note sets out measurements from ChEMBL document CHEMBL1144617, “Quinoxalinylurea derivatives as a novel class of JSP-1 inhibitors” (Bioorg Med Chem Lett, 2007).

This assay has as its target T1, Dual specificity protein phosphatase 22 (Homo sapiens, UniProt Q9NRW4).
T1 sequence (Q9NRW4 whole entry): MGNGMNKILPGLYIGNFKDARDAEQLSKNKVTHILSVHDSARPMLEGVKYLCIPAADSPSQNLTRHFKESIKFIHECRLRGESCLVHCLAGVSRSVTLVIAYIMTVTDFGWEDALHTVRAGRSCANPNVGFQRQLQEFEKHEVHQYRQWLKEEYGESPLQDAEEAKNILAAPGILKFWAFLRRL
Put plainly: Inhibition of GST-tagged human recombinant JSP1. Put shortly:
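Fluorescence kinetic phosphatase assay: 30 nM purified recombinant GST-fused human JSP-1 in 50 mM Bis-Tris pH 6.5, 1 mM EDTA, 1 mM DTT, with 10 µM OMFP as substrate. Hydrolysis followed continuously at excitation 485/emission 535 nm for 3 min; initial rate taken from the linear region of the kinetic curve.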
For the molecule `COc1nc2ccc(NC(=O)N3CCCC(C(=O)NC4CCCCC4)C3)cc2nc1OC` (stereo not drawn), the IC50 is over 100 µM.
Next, `O=C(Nc1ccc2nc(-c3ccco3)c(-c3ccco3)nc2c1)N1CCCC(C(=O)N2CCCCC2)C1` (stereo not drawn): 8.39 µM.
As to `O=C(Nc1ccc2nc(-c3ccccc3)c(-c3ccccc3)nc2c1)N1CCCC(C(=O)N2CCCCC2)C1` (stereo not drawn), the IC50 was over 40 µM.
Next, `O=C(NC1CCCCC1)C1CCCN(C(=O)Nc2ccc3nc(-c4ccc(F)cc4)c(-c4ccc(F)cc4)nc3c2)C1` (stereo not drawn): over 40 µM; `CCN(CC)C(=O)C1CCCN(C(=O)Nc2ccc3nc(-c4ccc(C)cc4)c(-c4ccc(C)cc4)nc3c2)C1` (stereo not drawn): over 40 µM.
Next, `CN(C)C(=O)C1CCCN(C(=O)Nc2ccc3nc(-c4ccco4)c(-c4ccco4)nc3c2)C1` (stereo not drawn): over 40 µM.
Next, `CCCCNC(=O)C1CCCN(C(=O)Nc2ccc3nc(-c4ccco4)c(-c4ccco4)nc3c2)C1` (stereo not drawn): 2.79 µM; `CCNC(=O)C1CCCN(C(=O)Nc2ccc3nc(-c4ccco4)c(-c4ccco4)nc3c2)C1` (stereo not drawn): over 40 µM.
For the molecule `CCN(CC)C(=O)C1CCCN(C(=O)Nc2ccc3nc(-c4ccc(Br)cc4)c(-c4ccc(Br)cc4)nc3c2)C1` (stereo not drawn), the IC50 was over 40 µM.
Next, `O=C(NC1CCCC1)C1CCCN(C(=O)Nc2ccc3nc(-c4ccco4)c(-c4ccco4)nc3c2)C1` (stereo not drawn): 3.02 µM; `CCCCN(CC)C(=O)C1CCCN(C(=O)Nc2ccc3nc(-c4ccco4)c(-c4ccco4)nc3c2)C1` (stereo not drawn): 2.35 µM; `CCCN(CCC)C(=O)C1CCCN(C(=O)Nc2ccc3nc(-c4ccco4)c(-c4ccco4)nc3c2)C1` (stereo not drawn): 2.5 µM.
Take `O=C(NC1CCCCC1)C1CCCN(C(=O)Nc2ccc3nc(-c4ccco4)c(-c4ccco4)nc3c2)C1` (stereo not drawn): the IC50 stood at 2.25 µM.
For `CCCCN(C)C(=O)C1CCCN(C(=O)Nc2ccc3nc(-c4ccco4)c(-c4ccco4)nc3c2)C1` (stereo not drawn) the value was 5.55 µM.
On to `CCN(CC)C(=O)C1CCCN(C(=O)Nc2ccc3nc(-c4ccc(F)cc4)c(-c4ccc(F)cc4)nc3c2)C1` (stereo not drawn), for which the IC50 is over 40 µM.
Next, `CC(C)CNC(=O)C1CCCN(C(=O)Nc2ccc3nc(-c4ccco4)c(-c4ccco4)nc3c2)C1` (stereo not drawn): 8.36 µM; `CC(C)NC(=O)C1CCCN(C(=O)Nc2ccc3nc(-c4ccco4)c(-c4ccco4)nc3c2)C1` (stereo not drawn): over 40 µM; `CCN(CC)C(=O)C1CCCN(C(=O)Nc2ccc3nc(-c4ccccc4)c(-c4ccccc4)nc3c2)C1` (stereo not drawn): over 40 µM.
With `Cc1ccc(-c2nc3ccc(NC(=O)N4CCCC(C(=O)NC5CCCC5)C4)cc3nc2-c2ccc(C)cc2)cc1` (stereo not drawn), the IC50 is over 40 µM.
For `COc1nc2ccc(NC(=O)N3CCCC(C(=O)N4CCCCC4)C3)cc2nc1OC` (stereo not drawn) the value was over 100 µM.
Next, `O=C(Nc1ccc2nc(-c3ccc(Br)cc3)c(-c3ccc(Br)cc3)nc2c1)N1CCCC(C(=O)N2CCCC2)C1` (stereo not drawn): over 40 µM; `CC(C)(C)NC(=O)C1CCCN(C(=O)Nc2ccc3nc(-c4ccco4)c(-c4ccco4)nc3c2)C1` (stereo not drawn): 8.05 µM.
For `CCN(CC)C(=O)C1CCCN(C(=O)Nc2ccc3nc(-c4ccco4)c(-c4ccco4)nc3c2)C1` (stereo not drawn) the value was 12 µM.
